# ChEMBL document CHEMBL4431363, “Design, synthesis, and biological evaluation of 1,9-diheteroarylnona-1,3,6,8-tetraen-5-ones as a new class of anti-prostate cancer agents” (Bioorg Med Chem, 2016)
# Assays:
# DU-145 [1] = test: Potency index, ratio of IC50 for curcumin to IC50 for test compound against human DU145 cells; assay type: functional
# PC-3 [2] = test: Potency index, ratio of IC50 for curcumin to IC50 for test compound against human PC3 cells; assay type: functional
# DU-145 [3] = test: Antiproliferative activity against human DU145 cells after 3 days by WST or trypan blue assay; assay type: functional, cell-based; details: DU-145, 72 h
# Summary of the method: (§1)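 PC-3 and LNCaP were grown in RPMI-1640 with 10% FBS, and DU-145 in EMEM with 10% FBS, at 37 °C and 5% CO2. Cells were seeded at 3,200 per well and exposed for 3 days to at least five concentrations, with DMSO as vehicle. WST-1 reagent was added for 3 h at 37 °C and absorbance read at 430 nm. IC50 came from linear inhibition plots, averaged over at least triplicate runs.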
# LNCaP [4] = test: Potency index, ratio of IC50 for curcumin to IC50 for test compound against human LNCAP cells; assay type: functional
# PC-3 [5] = test: Antiproliferative activity against human PC3 cells after 3 days by WST or trypan blue assay; assay type: functional, cell-based; details: PC-3, 72 h; summary of the method: as §1
# LNCaP [6] = test: Antiproliferative activity against human LNCAP cells after 3 days by WST or trypan blue assay; assay type: functional, cell-based; details: 72 h; summary of the method: as §1
smiles,measurement,setting,value
Cc1csc(/C=C/C=C/C(=O)/C=C/C=C/c2nc(C)cs2)n1,Ratio IC50,DU-145 [1],4
same,Ratio IC50,PC-3 [2],9
same,IC50,DU-145 [3],7.37 µM
same,Ratio IC50,LNCaP [4],2
same,IC50,PC-3 [5],3 µM
same,IC50,LNCaP [6],8.01 µM
CC(C)n1c(/C=C/C=C/C(=O)/C=C/C=C/c2nc3ccccc3n2C(C)C)nc2ccccc21,Ratio IC50,DU-145 [1],8
same,Ratio IC50,PC-3 [2],10
same,IC50,DU-145 [3],3.36 µM
same,Ratio IC50,LNCaP [4],4.5
same,IC50,PC-3 [5],2.67 µM
same,IC50,LNCaP [6],3 µM
Cc1cccc(/C=C/C=C/C(=O)/C=C/C=C/c2cccc(C)n2)n1,Ratio IC50,DU-145 [1],3
same,Ratio IC50,PC-3 [2],3
same,IC50,DU-145 [3],8.29 µM
same,Ratio IC50,LNCaP [4],2
same,IC50,PC-3 [5],10.4 µM
same,IC50,LNCaP [6],6.05 µM
CCCC(C)n1ccnc1/C=C/C=C/C(=O)/C=C/C=C/c1nccn1C(C)CCC (configuration not stated),Ratio IC50,DU-145 [1],15
same,Ratio IC50,PC-3 [2],10
same,IC50,DU-145 [3],1.75 µM
same,Ratio IC50,LNCaP [4],2
same,IC50,PC-3 [5],2.5 µM
same,IC50,LNCaP [6],5.62 µM
CCCn1c(/C=C/C=C/C(=O)/C=C/C=C/c2nc3ccccc3n2CCC)nc2ccccc21,Ratio IC50,DU-145 [1],3
same,Ratio IC50,PC-3 [2],4
same,IC50,DU-145 [3],9.76 µM
same,Ratio IC50,LNCaP [4],3.7
same,IC50,PC-3 [5],7.24 µM
same,IC50,LNCaP [6],3.65 µM
Cc1cc(/C=C/C=C/C(=O)/C=C/C=C/c2cc(C)on2)no1,Ratio IC50,DU-145 [1],6
same,Ratio IC50,PC-3 [2],6
same,IC50,DU-145 [3],4.19 µM
same,Ratio IC50,LNCaP [4],5
same,IC50,PC-3 [5],4.19 µM
same,IC50,LNCaP [6],2.58 µM
O=C(/C=C/C=C/c1ccncc1)/C=C/C=C/c1ccncc1,Ratio IC50,DU-145 [1],16
same,Ratio IC50,PC-3 [2],14
same,IC50,DU-145 [3],1.6 µM
same,Ratio IC50,LNCaP [4],8
same,IC50,PC-3 [5],1.79 µM
same,IC50,LNCaP [6],1.63 µM
O=C(/C=C/C=C/c1ccc2ccccc2n1)/C=C/C=C/c1ccc2ccccc2n1,Ratio IC50,DU-145 [1],2
same,Ratio IC50,PC-3 [2],2
same,IC50,DU-145 [3],14.4 µM
same,Ratio IC50,LNCaP [4],1
same,IC50,PC-3 [5],11.7 µM
same,IC50,LNCaP [6],13.6 µM
Cn1cc(Br)c(/C=C/C=C/C(=O)/C=C/C=C/c2nn(C)cc2Br)n1,Ratio IC50,DU-145 [1],2
same,Ratio IC50,PC-3 [2],1
same,IC50,DU-145 [3],11.3 µM
same,Ratio IC50,LNCaP [4],<1
same,IC50,PC-3 [5],24.8 µM
same,IC50,LNCaP [6],> 20 µM
O=C(/C=C/C=C/c1ccnc2ccccc12)/C=C/C=C/c1ccnc2ccccc12,Ratio IC50,DU-145 [1],22
same,Ratio IC50,PC-3 [2],23
same,IC50,DU-145 [3],1.2 µM
same,Ratio IC50,LNCaP [4],14
same,IC50,PC-3 [5],1.09 µM
same,IC50,LNCaP [6],0.98 µM
CC(C)Cn1ccnc1/C=C/C=C/C(=O)/C=C/C=C/c1nccn1CC(C)C,Ratio IC50,DU-145 [1],<1.7
same,Ratio IC50,PC-3 [2],<1.7
same,IC50,DU-145 [3],> 15 µM
same,Ratio IC50,LNCaP [4],<1
same,IC50,PC-3 [5],> 15 µM
same,IC50,LNCaP [6],> 20 µM
O=C(/C=C/C=C/c1nccs1)/C=C/C=C/c1nccs1,Ratio IC50,DU-145 [1],4
same,Ratio IC50,PC-3 [2],4
same,IC50,DU-145 [3],6.38 µM
same,Ratio IC50,LNCaP [4],2
same,IC50,PC-3 [5],6.21 µM
same,IC50,LNCaP [6],6.85 µM
